Laboratory results: EPA's CvTdb concentration-time database

Tests used:
mouse [1] = test: concentration in kidney after dosing; conditions: dosed: dichloromethane, iv, male, B6C3F1
Outline: (§1)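 A PubMed search, classifier screening and manual review identified published in vivo toxicokinetic studies, which together with two structured collections supplied concentration-versus-time and amount-versus-time points. Points were mostly digitised from plot screenshots with WebPlotDigitizer, otherwise copied from tables. Dose, route, subject details and medium were hand-curated from each paper, and sampling and analytical methods are those of the sources, often unreported.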

mouse [2] = test: concentration in body after dosing; conditions: dosed: dichloromethane, iv, male, B6C3F1
Outline: as §1

mouse [3] = test: concentration in liver after dosing; conditions: dosed: dichloromethane, iv, male, B6C3F1
Outline: as §1

human [4] = test: concentration in blood after dosing; negative times count back from the end of exposure; conditions: dosed: dichloromethane, inhalation, duration: 6 hr, male
Outline: as §1

human [5] = test: concentration in expired air after dosing; negative times count back from the end of exposure; conditions: dosed: dichloromethane, inhalation, duration: 6 hr, male
Outline: as §1

mouse [6] = test: concentration in lung after dosing; conditions: dosed: dichloromethane, iv, male, B6C3F1
Outline: as §1

ClCCl [dichloromethane]
Conditions	concentration in blood [ng/mL]	concentration in body [µg/g]	concentration in expired air [ppm]	concentration in kidney [µg/g]	concentration in liver [µg/g]	concentration in lung [µg/g]
human [4], 1 h, 100 ppm	150	–	–	–	–	–
human [4], 1 h, 350 ppm	910	–	–	–	–	–
human [4], 6 h, 100 ppm	62	–	–	–	–	–
human [4], 6 h, 350 ppm	340	–	–	–	–	–
human [4], 16 h, 100 ppm	12	–	–	–	–	–
human [4], 16 h, 350 ppm	77	–	–	–	–	–
human [4], 24 h, 350 ppm	36	–	–	–	–	–
human [5], 0.083 h, 100 ppm	–	–	12.1	–	–	–
human [5], 0.083 h, 350 ppm	–	–	81.3	–	–	–
human [5], 0.25 h, 100 ppm	–	–	8.5	–	–	–
human [5], 0.25 h, 350 ppm	–	–	58.9	–	–	–
human [5], 0.5 h, 100 ppm	–	–	6.7	–	–	–
human [5], 0.5 h, 350 ppm	–	–	38.7	–	–	–
human [5], 1 h, 100 ppm	–	–	4.2	–	–	–
human [5], 1 h, 350 ppm	–	–	25.1	–	–	–
human [5], 1.5 h, 100 ppm	–	–	2.7	–	–	–
human [5], 1.5 h, 350 ppm	–	–	17.7	–	–	–
human [5], 2 h, 100 ppm	–	–	2.6	–	–	–
human [5], 2 h, 350 ppm	–	–	14.9	–	–	–
human [5], 3 h, 100 ppm	–	–	1.8	–	–	–
human [5], 3 h, 350 ppm	–	–	10.3	–	–	–
human [5], 4 h, 100 ppm	–	–	1.4	–	–	–
human [5], 4 h, 350 ppm	–	–	8.3	–	–	–
human [5], 6 h, 350 ppm	–	–	4.5	–	–	–
human [5], 8 h, 350 ppm	–	–	3.2	–	–	–
human [5], 16 h, 350 ppm	–	–	1.3	–	–	–
mouse [1], 1 h, 10 mg/kg	–	–	–	1.99	–	–
mouse [1], 1 h, 50 mg/kg	–	–	–	3.82	–	–
mouse [1], 3 h, 10 mg/kg	–	–	–	1.31	–	–
mouse [1], 3 h, 50 mg/kg	–	–	–	2.17	–	–
mouse [1], 4 h, 10 mg/kg	–	–	–	0.78	–	–
mouse [1], 4 h, 50 mg/kg	–	–	–	1.74	–	–
mouse [1], 20 min, 10 mg/kg	–	–	–	1.86	–	–
mouse [1], 20 min, 50 mg/kg	–	–	–	3.7	–	–
mouse [1], 40 min, 10 mg/kg	–	–	–	1.56	–	–
mouse [1], 40 min, 50 mg/kg	–	–	–	5.31	–	–
mouse [2], 1 h, 10 mg/kg	–	0.14	–	–	–	–
mouse [2], 1 h, 50 mg/kg	–	0.14	–	–	–	–
mouse [2], 3 h, 50 mg/kg	–	0.028	–	–	–	–
mouse [2], 4 h, 50 mg/kg	–	0.018	–	–	–	–
mouse [2], 20 min, 10 mg/kg	–	1.3	–	–	–	–
mouse [2], 20 min, 50 mg/kg	–	1.16	–	–	–	–
mouse [2], 40 min, 10 mg/kg	–	0.076	–	–	–	–
mouse [2], 40 min, 50 mg/kg	–	0.076	–	–	–	–
mouse [3], 1 h, 10 mg/kg	–	–	–	–	4.11	–
mouse [3], 1 h, 50 mg/kg	–	–	–	–	15.4	–
mouse [3], 3 h, 10 mg/kg	–	–	–	–	2.56	–
mouse [3], 3 h, 50 mg/kg	–	–	–	–	7.81	–
mouse [3], 4 h, 10 mg/kg	–	–	–	–	1.29	–
mouse [3], 4 h, 50 mg/kg	–	–	–	–	7.12	–
mouse [3], 20 min, 10 mg/kg	–	–	–	–	3.45	–
mouse [3], 20 min, 50 mg/kg	–	–	–	–	21.6	–
mouse [3], 40 min, 10 mg/kg	–	–	–	–	3.57	–
mouse [3], 40 min, 50 mg/kg	–	–	–	–	15.9	–
mouse [6], 1 h, 10 mg/kg	–	–	–	–	–	4.11
mouse [6], 1 h, 50 mg/kg	–	–	–	–	–	2.96
mouse [6], 3 h, 10 mg/kg	–	–	–	–	–	2.56
mouse [6], 3 h, 50 mg/kg	–	–	–	–	–	1.54
mouse [6], 4 h, 10 mg/kg	–	–	–	–	–	1.29
mouse [6], 4 h, 50 mg/kg	–	–	–	–	–	1.23
mouse [6], 20 min, 10 mg/kg	–	–	–	–	–	1.71
mouse [6], 20 min, 50 mg/kg	–	–	–	–	–	6.19
mouse [6], 40 min, 10 mg/kg	–	–	–	–	–	3.57
mouse [6], 40 min, 50 mg/kg	–	–	–	–	–	3.98

during exposure
Conditions	concentration in blood, 100 ppm [ng/mL]	concentration in blood, 350 ppm [ng/mL]	concentration in expired air, 100 ppm [ppm]	concentration in expired air, 350 ppm [ppm]
human [4], -1 h	1050	5860	–	–
human [4], -3 h	1110	5920	–	–
human [4], -6 h	5	16	–	–
human [5], -1 h	–	–	43.3	192
human [5], -2 h	–	–	42.8	190
human [5], -3 h	–	–	41.8	192
human [5], -4 h	–	–	41.2	176
human [5], -4.5 h	–	–	40.4	165
human [5], -5 h	–	–	39.4	155
human [5], -5.5 h	–	–	36.4	141
human [5], -5.75 h	–	–	34.6	126
human [5], -36 s	–	–	45.7	202
